# Results reported in ChEMBL document CHEMBL1137240, “Conjugation of adenosine and hexa-(D-arginine) leads to a nanomolar bisubstrate-analog inhibitor of basophilic protein kinases” (J Med Chem, 2006).
# Legend:
# [1] = target: Serine/threonine-protein kinase PLK1 (Homo sapiens) (UniProt P53350); assay: Percent residual activity, relative to control, of PLK1 at 1 uM concentration of inhibitor in presence of 5 uM ATP
# Summary of the method: (§1)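 It is expressed as percent of activity in control incubations without inhibitor, as the mean of duplicate determinations. The protocol follows earlier published panel methods.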
# [2] = target: Mitogen-activated protein kinase 15 (Homo sapiens) (UniProt Q8TD08); assay: Percent residual activity, relative to control, of ERK8 at 1 uM concentration of inhibitor in presence of 5 uM ATP; summary of the method: as §1
# [3] = target: Serine/threonine-protein kinase N2 (Homo sapiens) (UniProt Q16513); assay: Percent residual activity, relative to control, of PRK2 at 1 uM concentration of inhibitor in presence of 5 uM ATP; summary of the method: as §1
# [4] = target: Mitogen-activated protein kinase 14 (Homo sapiens) (UniProt Q16539); assay: Percent residual activity, relative to control, of SAPK2a/p38 at 1 uM concentration of inhibitor in presence of 50 uM ATP; summary of the method: as §1
# [5] = target: Proto-oncogene tyrosine-protein kinase Src (Homo sapiens) (UniProt P12931); assay: Percent residual activity, relative to control, of Src at 1 uM concentration of inhibitor in presence of 50 uM ATP
# Summary of the method: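 Methods followed an earlier description. Activity is given as percent residual activity relative to control incubations with the inhibitor omitted. Values are means of duplicate determinations.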
# [6] = target: Dual specificity mitogen-activated protein kinase kinase 1 (Homo sapiens) (UniProt Q02750); assay: Percent residual activity, relative to control, of MKK1 at 1 uM concentration of inhibitor in presence of 5 uM ATP; summary of the method: as §1
# [7] = target: Mitogen-activated protein kinase 1 (Homo sapiens) (UniProt P28482); assay: Percent residual activity, relative to control, of MAPK2/ERK2 at 1 uM concentration of inhibitor in presence of 50 uM ATP; summary of the method: as §1
# [8] = target: Lymphokine-activated killer T-cell-originated protein kinase (Homo sapiens) (UniProt Q96KB5); assay: Percent residual activity, relative to control, of PBK at 1uM concentration of inhibitor in presence of 50uM ATP; summary of the method: as §1
# [9] = target: cAMP-dependent protein kinase catalytic subunit alpha (Homo sapiens, UniProt P17612); assay: Inhibitory potency towards human cAPK C alpha in the presence of 100 uM ATP and 30 uM TAMRA-kemptide
# Summary of the method: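 cAPK catalytic subunit (about 1 nM) incubated at 30 °C with inhibitor at various concentrations in 50 mM Hepes pH 7.5, 10 mM Mg acetate, 0.2 mg/mL BSA, 30 µM TAMRA-kemptide; reaction started with 100 µM ATP. Stopped at fixed times by 20-fold dilution in 75 mM phosphoric acid, then normal-phase TLC with fluorescence imaging (532 nm excitation). IC50 determined.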
# [10] = target: Mitogen-activated protein kinase 12 (Homo sapiens) (UniProt P53778); assay: Percent residual activity, relative to control, of SAPK3/p38 gamma at 1 uM concentration of inhibitor in presence of 5 uM ATP; summary of the method: as §1
# [11] = target: Protein kinase C alpha type (Homo sapiens) (UniProt P17252); assay: Percent residual activity, relative to control, of PKC alpha at 1uM concentration of inhibitor in presence of 20uM ATP; summary of the method: as §1
# [12] = target: Casein kinase I (Homo sapiens) (UniProt Q9HCP0+P78368+P48730+P49674+P48729); assay: Percent residual activity, relative to control, of CK1 at 1 uM concentration of inhibitor in presence of 20 uM ATP; format: protein assay; summary of the method: as §1
# [13] = target: Serine/threonine-protein kinase Nek7 (Homo sapiens) (UniProt Q8TDX7); assay: Percent residual activity, relative to control, of NEK7 at 1 uM concentration of inhibitor in presence of 20 uM ATP; summary of the method: as §1
# [14] = target: MAP/microtubule affinity-regulating kinase 3 (Homo sapiens) (UniProt P27448); assay: Percent residual activity, relative to control, of MARK3 at 1uM concentration of inhibitor in presence of 5uM ATP; summary of the method: as §1
# Homo sapiens [15] = species: Homo sapiens; assay: Percent residual activity, relative to control, of CAMK-1 at 1 uM concentration of inhibitor in presence of 50 uM ATP; summary of the method: as §1
# [16] = target: SRSF protein kinase 1 (Homo sapiens) (UniProt Q96SB4); assay: Percent residual activity, relative to control, of SRPK1 at 1 uM concentration of inhibitor in presence of 50 uM ATP; summary of the method: as §1
# Homo sapiens [17] = species: Homo sapiens; assay: Percent residual activity, relative to control, of MAPKAP-K1b/Rsk2 at 1 uM concentration of inhibitor in presence of 50 uM ATP; summary of the method: as §1
# [18] = target: MAP kinase-activated protein kinase 3 (Homo sapiens) (UniProt Q16644); assay: Percent residual activity, relative to control, of MAPKAP-K3 at 1 uM concentration of inhibitor in presence of 20 uM ATP; summary of the method: as §1
# [19] = target: Mitogen-activated protein kinase 10 (Homo sapiens) (UniProt P53779); assay: Percent residual activity, relative to control, of JNK3 at 1uM concentration of inhibitor in presence of 50uM ATP; summary of the method: as §1
# [20] = target: MAP kinase-interacting serine/threonine-protein kinase 2 (Homo sapiens) (UniProt Q9HBH9); assay: Percent residual activity, relative to control, of MNK2 at 1 uM concentration of inhibitor in presence of 50 uM ATP; summary of the method: as §1
# [21] = target: Tyrosine-protein kinase CSK (Homo sapiens) (UniProt P41240); assay: Percent residual activity, relative to control, of CSK at 1 uM concentration of inhibitor in presence of 20 uM ATP; summary of the method: as §1
# [22] = target: Serine/threonine-protein kinase Nek2 (Homo sapiens) (UniProt P51955); assay: Percent residual activity, relative to control, of NEK2a at 1 uM concentration of inhibitor in presence of 50 uM ATP; summary of the method: as §1
# [23] = target: Serine/threonine-protein kinase D1 (Homo sapiens) (UniProt Q15139); assay: Percent residual activity, relative to control, of PKD1 at 1 uM concentration of inhibitor in presence of 50 uM ATP; summary of the method: as §1
# [24] = target: RAC-alpha serine/threonine-protein kinase (Homo sapiens) (UniProt P31749); assay: Percent residual activity, relative to control, of PKB alpha (no ph) at 1 uM concentration of inhibitor in presence of 5 uM ATP; summary of the method: as §1
# [25] = target: Mitogen-activated protein kinase 11 (Homo sapiens) (UniProt Q15759); assay: Percent residual activity, relative to control, of SAPK2b/p38ss2 at 1 uM concentration of inhibitor in presence of 20 uM ATP; summary of the method: as §1
# MAP kinase-interacting serine/threonine-protein kinase 2 (Homo sapiens), sequence (Q9HBH9 whole entry, looked up): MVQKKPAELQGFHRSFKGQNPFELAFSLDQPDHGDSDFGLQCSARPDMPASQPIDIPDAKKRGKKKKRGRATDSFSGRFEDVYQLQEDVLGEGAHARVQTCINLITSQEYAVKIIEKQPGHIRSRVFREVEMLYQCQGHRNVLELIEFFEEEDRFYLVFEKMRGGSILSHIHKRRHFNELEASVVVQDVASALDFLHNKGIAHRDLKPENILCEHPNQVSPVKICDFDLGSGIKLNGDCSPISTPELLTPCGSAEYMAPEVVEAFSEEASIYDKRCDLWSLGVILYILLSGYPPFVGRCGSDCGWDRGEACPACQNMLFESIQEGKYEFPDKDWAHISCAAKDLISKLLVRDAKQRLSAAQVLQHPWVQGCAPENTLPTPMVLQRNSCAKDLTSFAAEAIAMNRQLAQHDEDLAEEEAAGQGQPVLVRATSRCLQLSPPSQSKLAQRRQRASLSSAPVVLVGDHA
# Dual specificity mitogen-activated protein kinase kinase 1 (Homo sapiens), sequence (Q02750 whole entry): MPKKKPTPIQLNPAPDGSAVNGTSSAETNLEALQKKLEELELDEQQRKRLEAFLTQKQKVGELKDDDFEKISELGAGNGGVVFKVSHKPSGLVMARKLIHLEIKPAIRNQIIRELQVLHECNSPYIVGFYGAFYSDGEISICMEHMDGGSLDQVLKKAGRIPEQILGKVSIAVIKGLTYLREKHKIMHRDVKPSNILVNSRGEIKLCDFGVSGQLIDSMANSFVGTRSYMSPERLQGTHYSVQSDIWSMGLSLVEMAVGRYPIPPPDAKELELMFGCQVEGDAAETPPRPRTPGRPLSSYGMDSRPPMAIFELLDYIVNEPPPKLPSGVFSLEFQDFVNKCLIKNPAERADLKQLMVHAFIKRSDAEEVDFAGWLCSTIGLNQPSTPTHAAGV
# Tyrosine-protein kinase CSK (Homo sapiens), sequence (P41240 2-450 limits assumed): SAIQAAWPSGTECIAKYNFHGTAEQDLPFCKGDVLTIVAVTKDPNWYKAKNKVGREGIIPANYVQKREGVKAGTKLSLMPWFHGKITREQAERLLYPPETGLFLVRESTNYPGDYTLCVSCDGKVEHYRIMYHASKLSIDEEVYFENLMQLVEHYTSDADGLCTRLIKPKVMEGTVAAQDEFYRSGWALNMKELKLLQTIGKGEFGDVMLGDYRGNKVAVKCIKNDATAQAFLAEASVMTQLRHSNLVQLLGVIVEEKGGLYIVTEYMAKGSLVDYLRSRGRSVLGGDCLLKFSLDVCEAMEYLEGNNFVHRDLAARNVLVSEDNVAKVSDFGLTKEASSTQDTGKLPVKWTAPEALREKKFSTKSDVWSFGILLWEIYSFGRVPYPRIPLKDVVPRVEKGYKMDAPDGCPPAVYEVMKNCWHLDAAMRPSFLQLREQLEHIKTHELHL
# RAC-alpha serine/threonine-protein kinase (Homo sapiens), sequence (P31749 whole entry): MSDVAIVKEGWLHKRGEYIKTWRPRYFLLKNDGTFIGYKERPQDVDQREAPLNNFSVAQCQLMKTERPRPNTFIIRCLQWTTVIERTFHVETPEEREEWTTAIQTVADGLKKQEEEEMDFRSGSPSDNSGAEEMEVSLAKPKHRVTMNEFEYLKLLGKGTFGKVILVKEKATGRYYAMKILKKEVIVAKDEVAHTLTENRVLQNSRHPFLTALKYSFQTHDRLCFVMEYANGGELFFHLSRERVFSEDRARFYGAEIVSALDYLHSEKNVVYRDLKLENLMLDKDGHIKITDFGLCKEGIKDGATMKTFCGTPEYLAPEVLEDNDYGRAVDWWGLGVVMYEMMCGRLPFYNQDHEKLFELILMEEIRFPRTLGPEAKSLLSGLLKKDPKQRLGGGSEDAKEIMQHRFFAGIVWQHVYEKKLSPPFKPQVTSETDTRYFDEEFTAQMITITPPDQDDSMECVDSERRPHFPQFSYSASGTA
# Proto-oncogene tyrosine-protein kinase Src (Homo sapiens), sequence (P12931 2-536 limits assumed): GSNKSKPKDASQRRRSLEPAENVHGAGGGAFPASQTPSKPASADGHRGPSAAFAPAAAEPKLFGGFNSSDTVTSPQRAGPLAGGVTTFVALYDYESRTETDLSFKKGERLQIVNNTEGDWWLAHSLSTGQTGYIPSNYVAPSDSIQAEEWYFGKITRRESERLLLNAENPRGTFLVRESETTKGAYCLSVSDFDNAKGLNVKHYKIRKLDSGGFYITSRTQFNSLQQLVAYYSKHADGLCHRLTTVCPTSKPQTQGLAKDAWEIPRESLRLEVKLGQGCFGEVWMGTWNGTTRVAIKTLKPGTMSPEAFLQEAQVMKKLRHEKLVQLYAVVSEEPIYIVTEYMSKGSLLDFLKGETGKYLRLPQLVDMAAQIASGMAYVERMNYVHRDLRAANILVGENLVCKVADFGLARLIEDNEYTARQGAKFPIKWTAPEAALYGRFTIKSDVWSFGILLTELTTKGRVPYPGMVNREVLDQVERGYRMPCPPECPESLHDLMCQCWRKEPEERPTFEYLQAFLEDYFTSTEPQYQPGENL
# Mitogen-activated protein kinase 10 (Homo sapiens), sequence (P53779 whole entry): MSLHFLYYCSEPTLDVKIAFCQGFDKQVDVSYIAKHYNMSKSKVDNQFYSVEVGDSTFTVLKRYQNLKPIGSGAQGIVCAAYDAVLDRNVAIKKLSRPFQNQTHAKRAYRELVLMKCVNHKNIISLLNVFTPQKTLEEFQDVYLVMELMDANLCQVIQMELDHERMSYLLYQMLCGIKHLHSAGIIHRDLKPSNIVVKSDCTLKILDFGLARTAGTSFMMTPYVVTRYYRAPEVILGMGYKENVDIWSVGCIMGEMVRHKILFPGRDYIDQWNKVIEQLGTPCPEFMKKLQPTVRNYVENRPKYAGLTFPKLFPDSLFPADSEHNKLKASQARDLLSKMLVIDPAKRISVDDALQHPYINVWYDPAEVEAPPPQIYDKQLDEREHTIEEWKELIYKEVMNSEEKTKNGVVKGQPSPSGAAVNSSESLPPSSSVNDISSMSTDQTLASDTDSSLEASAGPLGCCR
# Mitogen-activated protein kinase 12 (Homo sapiens), sequence (P53778 whole entry): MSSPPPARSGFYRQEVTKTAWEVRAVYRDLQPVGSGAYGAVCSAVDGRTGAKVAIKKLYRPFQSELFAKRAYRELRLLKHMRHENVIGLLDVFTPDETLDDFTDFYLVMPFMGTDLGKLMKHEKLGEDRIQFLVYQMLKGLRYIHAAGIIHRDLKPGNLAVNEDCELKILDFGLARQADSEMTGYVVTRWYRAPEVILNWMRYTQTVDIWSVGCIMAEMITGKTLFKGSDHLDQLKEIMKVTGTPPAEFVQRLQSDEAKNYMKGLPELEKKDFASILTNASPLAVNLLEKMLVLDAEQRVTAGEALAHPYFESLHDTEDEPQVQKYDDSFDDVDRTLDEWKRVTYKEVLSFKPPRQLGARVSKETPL
# Serine/threonine-protein kinase N2 (Homo sapiens), sequence (Q16513 whole entry, looked up): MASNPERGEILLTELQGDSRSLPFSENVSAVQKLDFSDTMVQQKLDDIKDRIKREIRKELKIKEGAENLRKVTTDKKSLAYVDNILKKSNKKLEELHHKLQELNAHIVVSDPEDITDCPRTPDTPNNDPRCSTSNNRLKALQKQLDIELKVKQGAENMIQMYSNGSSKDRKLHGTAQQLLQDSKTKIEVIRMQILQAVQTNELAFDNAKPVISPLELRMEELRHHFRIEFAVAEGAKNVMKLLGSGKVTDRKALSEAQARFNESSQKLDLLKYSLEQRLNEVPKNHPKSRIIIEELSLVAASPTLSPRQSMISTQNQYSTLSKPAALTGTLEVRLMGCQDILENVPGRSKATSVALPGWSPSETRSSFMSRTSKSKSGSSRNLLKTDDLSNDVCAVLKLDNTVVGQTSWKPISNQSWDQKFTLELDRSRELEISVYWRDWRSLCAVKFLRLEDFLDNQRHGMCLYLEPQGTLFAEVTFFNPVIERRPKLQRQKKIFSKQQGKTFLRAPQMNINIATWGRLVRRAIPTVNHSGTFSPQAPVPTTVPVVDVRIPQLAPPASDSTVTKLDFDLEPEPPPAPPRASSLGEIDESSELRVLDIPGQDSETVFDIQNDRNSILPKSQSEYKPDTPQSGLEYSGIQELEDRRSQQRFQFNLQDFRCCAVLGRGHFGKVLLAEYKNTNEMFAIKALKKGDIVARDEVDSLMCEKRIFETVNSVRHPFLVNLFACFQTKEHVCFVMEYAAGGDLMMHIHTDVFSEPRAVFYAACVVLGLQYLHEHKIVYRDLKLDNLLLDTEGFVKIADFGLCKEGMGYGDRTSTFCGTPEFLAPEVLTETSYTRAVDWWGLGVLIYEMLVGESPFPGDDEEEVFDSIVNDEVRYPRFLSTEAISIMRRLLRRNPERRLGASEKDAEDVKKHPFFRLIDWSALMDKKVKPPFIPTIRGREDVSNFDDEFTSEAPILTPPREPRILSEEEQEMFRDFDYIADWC
# MAP kinase-activated protein kinase 3 (Homo sapiens), sequence (Q16644 whole entry, looked up): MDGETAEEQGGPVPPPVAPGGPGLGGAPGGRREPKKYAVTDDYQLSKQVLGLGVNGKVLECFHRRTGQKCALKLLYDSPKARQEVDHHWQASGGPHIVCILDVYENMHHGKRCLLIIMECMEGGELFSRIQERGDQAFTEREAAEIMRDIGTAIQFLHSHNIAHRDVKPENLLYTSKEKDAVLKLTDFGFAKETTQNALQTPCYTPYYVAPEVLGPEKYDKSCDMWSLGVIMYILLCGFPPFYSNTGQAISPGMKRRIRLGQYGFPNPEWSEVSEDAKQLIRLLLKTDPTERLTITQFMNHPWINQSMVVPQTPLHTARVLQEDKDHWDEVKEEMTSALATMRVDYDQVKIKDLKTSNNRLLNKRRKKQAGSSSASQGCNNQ
# Mitogen-activated protein kinase 1 (Homo sapiens), sequence (P28482 whole entry): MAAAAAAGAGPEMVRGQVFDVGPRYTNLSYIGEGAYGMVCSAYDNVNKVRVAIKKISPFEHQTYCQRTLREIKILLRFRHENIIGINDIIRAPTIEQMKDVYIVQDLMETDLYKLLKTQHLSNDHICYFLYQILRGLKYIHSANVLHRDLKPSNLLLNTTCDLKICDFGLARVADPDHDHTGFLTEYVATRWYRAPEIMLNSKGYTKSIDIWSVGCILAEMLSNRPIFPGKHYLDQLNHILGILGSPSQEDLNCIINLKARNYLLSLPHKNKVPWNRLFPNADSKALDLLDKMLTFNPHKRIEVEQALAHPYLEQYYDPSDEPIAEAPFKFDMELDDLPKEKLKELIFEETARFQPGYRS
structure (smiles),measurement,setting,value
N=C(N)NCCC[C@@H](NC(=O)[C@@H](CCCNC(=N)N)NC(=O)[C@@H](CCCNC(=N)N)NC(=O)[C@@H](CCCNC(=N)N)NC(=O)[C@@H](CCCNC(=N)N)NC(=O)[C@@H](CCCNC(=N)N)NC(=O)CCCCCNC(=O)[C@H]1O[C@@H](n2cnc3c(N)ncnc32)[C@H](O)[C@@H]1O)C(N)=O,Activity,[1],81%
same,Activity,[2],50%
same,Activity,[3],2%
same,Activity,[4],79%
same,Activity,[5],84%
same,Activity,[6],77%
same,Activity,[7],100%
same,Activity,[8],88%
same,IC50,[9],0.109 µM
same,Activity,[10],111%
same,Activity,[11],31%
same,Activity,[12],106%
same,Activity,[13],58%
same,Activity,[14],40%
same,Activity,Homo sapiens [15],15%
same,Activity,[16],100%
same,Activity,Homo sapiens [17],12%
same,Activity,[18],67%
same,Activity,[19],91%
same,Activity,[20],99%
same,Activity,[21],48%
same,Activity,[22],82%
same,Activity,[23],54%
same,Activity,[24],2%
same,Activity,[25],85%
